Measured values taken from ChEMBL document CHEMBL1158567, “Azetidinone-isothiazolidinones: stereoselective synthesis and antibacterial evaluation of new monocyclic beta-lactams” (2010).
Values after ≈ are worked out from the molar mass of the structure shown.

Assays:
Format in all cases: functional
Streptococcus pneumoniae = assay: Antibacterial activity against Streptococcus pneumoniae ATCC 6305 after overnight incubation by broth microdilution method
Method in brief: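 Broth microdilution MIC in cation-adjusted Mueller–Hinton broth supplemented with 5% horse serum. The inoculum was overnight agar colonies suspended in sterile saline to 0.5 McFarland turbidity. The screen cut-off was […]. Testing conditions were pH 7.4.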

Moraxella catarrhalis = assay: Antibacterial activity against Moraxella catarrhalis ATCC 23246 after overnight incubation by broth microdilution method
Method in brief: (§1)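 MIC from a broth microdilution screen against ATCC reference strains, run in cation-adjusted Mueller–Hinton broth. Inocula were made from overnight agar cultures: colonies were suspended in sterile saline to a turbidity equal to a 0.5 McFarland standard. The screen's upper cut-off was […]. Testing conditions were pH 7.4.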

Escherichia coli = assay: Antibacterial activity against Escherichia coli ATCC 25922 after overnight incubation by broth microdilution method; method in brief: as §1
Enterococcus faecalis = assay: Antibacterial activity against Enterococcus faecalis ATCC 29212 after overnight incubation by broth microdilution method; method in brief: as §1
Haemophilus influenzae = assay: Antibacterial activity against Haemophilus influenzae ATCC 49247 after overnight incubation by broth microdilution method
Method in brief: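 Broth microdilution MIC run in Haemophilus Test Medium (HTM). The inoculum was overnight agar colonies suspended in sterile saline to 0.5 McFarland turbidity. The upper cut-off was […]. Testing conditions were pH 7.4.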

Staphylococcus aureus = assay: Antibacterial activity against Staphylococcus aureus ATCC 29213 after overnight incubation by broth microdilution method
Method in brief: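 MIC from a broth microdilution screen in cation-adjusted Mueller–Hinton broth against the ATCC reference strain. The inoculum was colonies from overnight agar culture suspended in sterile saline to a 0.5 McFarland turbidity. The top concentration tested was […]. Testing conditions were pH 7.4.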

CC1(C)S[C@@H]2[C@H](NC(=O)[C@H](N)c3ccc(O)cc3)C(=O)N2[C@H]1C(=O)O [AMOXICILLIN]
MIC (Streptococcus pneumoniae): 4 µg/mL (≈ 10.9 µM)
MIC (Moraxella catarrhalis): 0.5 µg/mL (≈ 1.37 µM)
MIC (Escherichia coli): 0.5 µg/mL (≈ 1.37 µM)
MIC (Enterococcus faecalis): 4 µg/mL (≈ 10.9 µM)
MIC (Haemophilus influenzae): 0.015 µg/mL (≈ 0.041 µM)
MIC (Staphylococcus aureus): 1 µg/mL (≈ 2.74 µM)

C[C@@H](C(=O)OCc1ccccc1)N1SC(C)(C)[C@@H](N2C(=O)[C@@H](N3C(=O)c4ccccc4C3=O)[C@@H]2Cl)C1=O
MIC (Streptococcus pneumoniae): 64 µg/mL (≈ 118 µM)
MIC (Moraxella catarrhalis): 32 µg/mL (≈ 59 µM)
MIC (Escherichia coli): > 128 µg/mL
MIC (Enterococcus faecalis): 64 µg/mL (≈ 118 µM)
MIC (Haemophilus influenzae): > 128 µg/mL
MIC (Staphylococcus aureus): 64 µg/mL (≈ 118 µM)

C[C@H](NC(=O)[C@@H]1N2C(=O)[C@@H](N3C(=O)c4ccccc4C3=O)[C@H]2SC1(C)C)C(=O)OCc1ccccc1
MIC (Moraxella catarrhalis): > 128 µg/mL

CC(C)NC(=O)[C@@H]1N2C(=O)[C@@H](N3C(=O)c4ccccc4C3=O)[C@H]2SC1(C)C
MIC (Moraxella catarrhalis): > 128 µg/mL

CC(C)N1SC(C)(C)[C@@H](N2C(=O)[C@@H](N3C(=O)c4ccccc4C3=O)[C@@H]2Cl)C1=O
MIC (Moraxella catarrhalis): 64 µg/mL (≈ 152 µM)

CC1(C)SN(CC(=O)OCc2ccccc2)C(=O)[C@@H]1N1C(=O)[C@@H](N2C(=O)c3ccccc3C2=O)[C@@H]1Cl
MIC (Streptococcus pneumoniae): 64 µg/mL (≈ 121 µM)
MIC (Moraxella catarrhalis): 32 µg/mL (≈ 60.6 µM)
MIC (Escherichia coli): > 128 µg/mL
MIC (Enterococcus faecalis): 32 µg/mL (≈ 60.6 µM)
MIC (Haemophilus influenzae): > 128 µg/mL
MIC (Staphylococcus aureus): 64 µg/mL (≈ 121 µM)

C[C@@H](C(=O)O)N1SC(C)(C)[C@@H](N2C(=O)[C@@H](N3C(=O)c4ccccc4C3=O)[C@@H]2Cl)C1=O
MIC (Enterococcus faecalis): > 128 µg/mL

CC1(C)SN(Cc2ccccc2)C(=O)[C@@H]1N1C(=O)[C@@H](N2C(=O)c3ccccc3C2=O)[C@@H]1Cl
MIC (Streptococcus pneumoniae): 64 µg/mL (≈ 136 µM)
MIC (Moraxella catarrhalis): 16 µg/mL (≈ 34 µM)
MIC (Escherichia coli): > 128 µg/mL
MIC (Enterococcus faecalis): 64 µg/mL (≈ 136 µM)
MIC (Haemophilus influenzae): > 128 µg/mL
MIC (Staphylococcus aureus): 128 µg/mL (≈ 272 µM)

CC1(C)S[C@@H]2[C@H](N3C(=O)c4ccccc4C3=O)C(=O)N2[C@H]1C(=O)NCC(=O)OCc1ccccc1
MIC (Moraxella catarrhalis): 64 µg/mL (≈ 130 µM)

CC1(C)SN(CC(=O)O)C(=O)[C@@H]1N1C(=O)[C@@H](N2C(=O)c3ccccc3C2=O)[C@@H]1Cl
MIC (Enterococcus faecalis): > 128 µg/mL

CC1(C)SN([C@H](C(=O)O)c2ccccc2)C(=O)[C@@H]1N1C(=O)[C@@H](N2C(=O)c3ccccc3C2=O)[C@@H]1Cl
MIC (Moraxella catarrhalis): > 128 µg/mL

CC1(C)S[C@@H]2[C@H](N3C(=O)c4ccccc4C3=O)C(=O)N2[C@H]1C(=O)N[C@H](C(=O)OCc1ccccc1)c1ccccc1
MIC (Moraxella catarrhalis): > 128 µg/mL

CC1(C)SN([C@H](C(=O)OCc2ccccc2)c2ccccc2)C(=O)[C@@H]1N1C(=O)[C@@H](N2C(=O)c3ccccc3C2=O)[C@@H]1Cl
MIC (Streptococcus pneumoniae): 8 µg/mL (≈ 13.2 µM)
MIC (Moraxella catarrhalis): 64 µg/mL (≈ 106 µM)
MIC (Escherichia coli): > 128 µg/mL
MIC (Enterococcus faecalis): 16 µg/mL (≈ 26.5 µM)
MIC (Haemophilus influenzae): > 128 µg/mL
MIC (Staphylococcus aureus): 32 µg/mL (≈ 53 µM)

CC1(C)S[C@@H]2[C@H](N3C(=O)c4ccccc4C3=O)C(=O)N2[C@H]1C(=O)NCc1ccccc1
MIC (Moraxella catarrhalis): 64 µg/mL (≈ 147 µM)
